Measurements taken from PubChem BioAssay AID1885 (Broad Institute, 2009).
The whole screen tested about 300,000 compounds, of which about 4,400 (1.5%) were called active.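 The calls were made as follows: active = mean inhibition across valid replicates above about 55% (limit read from the data); inconclusive = mean below that limit but half or more replicates reach it; inactive = mean below it, under half of replicates reach it.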 The entries come from a sample that favours actives as a whole.

Assay: inhibitors of intracellular T. cruzi growth, primary screen, luminescence, NIH3T3 host cells (AID 1885);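 also: signal also drops with host cell toxicity which is not excluded here; 0% = plate median of DMSO wells and 100% = zero luminescence signal; higher percent means less beta-gal luminescence so fewer parasites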
Conditions: T. cruzi beta-gal in NIH3T3, luminescence, 90 h; active compounds read high; concentration not given here
In short: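 Incubation – ≥90 h infection period, 3 h prior cell attachment · System – NIH/3T3 fibroblasts plus reporter T. cruzi · Doses – compound pinned at 50 nL/well, DMSO · Read-out basis – percent inhibition of parasite-derived β-gal signal · Signal – luminescent β-galactosidase signal after 60 min lysis · Also added – 5000 T. cruzi trypomastigotes/well · Medium – Low-serum DMEM with 2% FBS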

| Compound | inhibition |
| --- | --- |
| O=S(=O)(O)Oc1c[nH]c2ccccc12 | -8.75% (inactive) |
| COc1ccc(Cl)cc1NC(=O)CN(C)C(=O)c1cc2ccccc2cc1OC | 12.8% (inactive) |
| Cc1ccc(OCCCCN2CCCCC2)c(Br)c1 | 54.8% (active) |
| CCc1ccc2c(c1)C1(NN=C(c3ccccc3)S1)C(=O)N2 (configuration not stated) | 73% (active) |
| COc1ccc(-c2cc(C(=O)N3CCN(Cc4ccc5c(c4)OCO5)CC3)on2)cc1OC | -12.7% (inactive) |
| COc1ccc(F)cc1S(=O)(=O)NCC(c1ccc2c(c1)OCO2)N1CCN(C)CC1 (configuration not stated) | -3.53% (inactive) |
| Cn1c(=O)c(=O)n(C)c2cc(S(=O)(=O)NCCN3CCN(c4ccccc4F)CC3)ccc21 | 56% (active) |
| CC(C)n1c(=O)[nH]c2cc(C(=O)Nc3ccccc3)ccc21 | -5.92% (inactive) |
| O=C(COC(=O)c1ncc(Cl)c(Cl)c1Cl)NCc1cccs1 | -17.6% (inactive) |
| Cc1ccc(OCCNC(=O)CNC(=O)c2ccc(C)c(C)c2)cc1 | -2.75% (inactive) |
| O=C(CSc1n[nH]c(=O)n1-c1ccccc1)Nc1ccccc1C(F)(F)F | -3.4% (inactive) |
| Cc1cccc(-n2ncc(C#N)c2-n2cccc2)c1 | -8.8% (inactive) |
| COc1ccc(CCNC(=O)C2CCCN(Cc3nc(-c4cccc(Cl)c4)oc3C)C2)cc1OC (configuration not stated) | 61.6% (active) |
| O=C(CSc1ncn[nH]1)N/N=C/c1ccc(F)cc1 | -12.6% (inactive) |
| NC(=S)N/N=C/c1coc2cc(Cl)ccc2c1=O | -10.9% (inactive) |
| Cc1ccc(NS(=O)(=O)c2ccc(C)c(NC(=O)COc3ccc4ccccc4c3)c2)c(C)c1 | 30.6% (inactive) |
| COC(=O)c1cnc(Nc2cc(C)ccc2OC)c2ccccc12 | -8.82% (inactive) |
| O=C(NCc1ccccc1)C1=C[C@H](C2CC2)C[C@H](OCc2ccc(CO)cc2)O1 | 15% (inactive) |
| O=c1[nH]c(CN2CCOCC2)nc2cc(Cl)ccc12 | -13.1% (inactive) |
| COc1ccc(C(=O)N(CCN2CCOCC2)CC(=O)NC2CCCC2)cc1OC | -3.29% (inactive) |
| Cc1c(NC(=O)C(C)Oc2cccc(Cl)c2)c(=O)n(-c2ccccc2)n1C (configuration not stated) | -6.21% (inactive) |
| COc1ccccc1OCC(O)CN1CCOCC1 (configuration not stated) | 1.66% (inactive) |
| Cc1cccc(-n2ncc(Cl)c(Cl)c2=O)c1 | 65.8% (active) |

| Compound | inhibition |
| --- | --- |
| COCCCNC(=O)/C=C/c1ccc(OCc2c(F)cccc2Cl)cc1 | 19% (inactive) |
| COc1cc(N)c(Cl)cc1C(=O)OCC(=O)c1ccc2c(c1)NC(=O)CO2 | -2.39% (inactive) |
| CCNS(=O)(=O)c1ccc(NC(=O)Nc2cccc(OC)c2)cc1 | -9.54% (inactive) |
| O=C(NNC(=O)c1cc(-c2ccccc2Cl)nc2ccccc12)c1csc(N2CCOCC2)n1 | -2.25% (inactive) |
| COc1ccc(CN2CCCC(C(=O)c3ccc(Cl)cc3)C2)cc1Cn1cncn1 (configuration not stated) | 67.8% (active) |
| Cc1sc(NC(=O)C2=COCCO2)c(C#N)c1C | 6.24% (inactive) |
| COC(=O)C1=CN(Cc2ccc(OC)cc2)C=C(C(=O)OC)C1c1ccc(O)c(OC)c1 | 11.3% (inactive) |
| O=C(NCc1ccccc1)C1=C[C@@H](c2ccc(C(F)(F)F)cc2)C[C@@H](OCc2ccc(CO)cc2)O1 | 63% (active) |
| CC(C)CN(C(=O)COC(=O)c1ccc2ccccc2c1)c1c(N)n(Cc2ccccc2)c(=O)[nH]c1=O | 2.62% (inactive) |
| O=C(C1=C[C@H](c2ccc(C(F)(F)F)cc2)C[C@H](OCc2ccc(CO)cc2)O1)N1CCN(Cc2ccccc2)CC1 | 40.5% (inactive) |
| NC(=O)c1c(NC(=O)c2ccccc2)sc2c1CCCC2 | 12.5% (inactive) |
| S=C(NCCc1ccccc1)N1CCn2cccc2C1c1ccncc1 (configuration not stated) | 23.4% (inactive) |
| Cc1cccc(C(=O)OC(C)CN2CCN(C)CC2)c1 (configuration not stated) | 56.8% (active) |
| COc1ccc(NS(=O)(=O)c2ccc(C)c(C(=O)NCC(c3cccs3)N3CCOCC3)c2)cc1 (configuration not stated) | 20.6% (inactive) |
| Fc1ccc(CNCc2ccc(Br)cc2)cc1 | -7.54% (inactive) |
| CCN(CC)CCN(C(=O)c1ccc(S(=O)(=O)N2CCOCC2)cc1)c1nc2cc3c(cc2s1)OCCO3 | 50.5% (inactive) |
| COc1ccc(CSc2nc(N3CCOCC3)c3c(c2C#N)CC(C)(C)OC3)cc1 | 60.5% (active) |
| S=C(NCc1ccc(Cl)cc1)NC1CCCCC1 | 10.1% (inactive) |
| CN1CCN(c2ccc(NC(=O)c3ccccc3)cc2)CC1 | -2.93% (inactive) |
| CCc1cccc(C)c1NC(=O)COC(=O)CNC(=O)c1cccs1 | -15.5% (inactive) |
| O=C(NCc1ccc(Cl)cc1)C(=O)NCC1CCCN1S(=O)(=O)c1cccs1 (configuration not stated) | 12.8% (inactive) |
| CC1CCN(C(=S)c2cccc([N+](=O)[O-])c2)CC1 | 1.31% (inactive) |
| C=CCOc1ccc(/C=C/C(=O)OCC(=O)NCC2CCCO2)cc1 (configuration not stated) | -9.89% (inactive) |

| Compound | inhibition |
| --- | --- |
| CCC(=C/c1sc2ccc3ccccc3c2[n+]1C)/C=C1\Sc2ccc3ccccc3c2N1C | 65.5% (active) |
| CN(C)CCN(C(=O)C1=COCCO1)c1nc2ccc(Cl)cc2s1 | 41.8% (inactive) |
| Cc1ccc(C(=O)NCC(=O)OCc2nnc(-c3ccccc3)o2)cc1 | 0.567% (inactive) |
| CN(CC(=O)Nc1cccc(F)c1)C(=O)C1CC(=O)N(CCc2ccccc2)C1 (configuration not stated) | -2.73% (inactive) |
| CC1(C)S[C@@H]2[C@H](N=CN3CCCCCC3)C(=O)N2[C@H]1C(=O)O | 4.45% (inactive) |
| Cc1cc(C(=O)CCl)c(C)n1CC1COc2ccccc2O1 (configuration not stated) | 60.4% (active) |
| CC(=O)c1sc(NC(=O)CCCOc2ccccc2C)nc1C | -0.939% (inactive) |
| CCCCCCCCCCOC(=O)Cn1c(COc2cccc(OC)c2)[n+](C)c2ccccc21 | 65.1% (active) |
| CCCCN(C(=O)c1ccc(S(=O)(=O)N2CCOCC2)cc1)C1CCS(=O)(=O)C1 (configuration not stated) | -3.57% (inactive) |
| N#Cc1c(/N=C/N2CCCC2)oc(-c2ccccc2)c1-c1ccccc1 | 37.2% (inactive) |
| Cc1cc(OCCCN2CCN(Cc3ccccc3)CC2)ccc1[N+](=O)[O-] | 55.7% (active) |
| O=C(NCCCNC(=O)NC1CCCCC1)NC1CCCCC1 | -9.22% (inactive) |
| COc1ccc(OC)c(NC(=O)c2ccc3c(c2)C(=O)N(c2ccc(OC(C)=O)cc2)C3=O)c1 | -18% (inactive) |
| COc1ccc(S(=O)(=O)N2CCSCC2)cc1 | 5.81% (inactive) |
| COc1ccccc1NC(=O)CN(c1ccccc1OC)S(=O)(=O)c1ccccc1 | 2.04% (inactive) |
| CCN(CC)CCN(C(=O)c1cccc([N+](=O)[O-])c1)c1nc2ccc(OC)cc2s1 | 55.5% (active) |
| CCc1c(C)nc(SCC(=O)NC2CCCC2)[nH]c1=O | -9.04% (inactive) |
| N#Cc1ccc(-c2ccc(Cl)cc2)nc1Oc1ccc(F)cc1 | 14.3% (inactive) |
| O=C(NC1CCCC1)C1CC(=O)N(c2ccc(F)cc2)C1 (configuration not stated) | 5.96% (inactive) |
| O=C(NCC(c1ccco1)N1CCc2ccccc21)c1cccc(F)c1 (configuration not stated) | -6.59% (inactive) |
| CC(C)(C)NCCCOc1ccc(Cl)cc1C(C)(C)C | 33.9% (inactive) |
| COc1ccc(NC(=S)NCC2CCN(c3ccc(OC)cc3)C2)cc1 (configuration not stated) | 6.37% (inactive) |
| CCCn1c(C)cc(-c2csc(NC(=O)CCc3nc4ccccc4c(=O)[nH]3)n2)c1C | 5.04% (inactive) |

| Compound | inhibition |
| --- | --- |
| O=C(Nc1cc(Cl)ccc1N1CCOCC1)c1ccc(N2CCCC2=O)cc1 | -1.5% (inactive) |
| Cc1ccc(OCCNC(=O)CCNS(=O)(=O)c2ccc(Br)cc2)cc1 | -1.12% (inactive) |
| Cc1ccc2nc(N3CCN(C(=O)c4ccco4)CC3)sc2c1 | -3.92% (inactive) |
| CCCc1nc2c(c(=O)c3ccccc3n2C)c(=O)n1C1CCCCCC1 | 22.4% (inactive) |
| Cc1ccc(S(=O)(=O)c2c[nH]c3ccc(Cl)cc3c2=O)cc1 | 5.53% (inactive) |
| Cc1ncc(CO)c(/C=N/NC(=O)c2cccc(S(=O)(=O)N3CCCC3)c2)c1O | -9.29% (inactive) |
| CC(C)COC(=O)c1ccc(NC(=O)C2C3C=CC(C3)C2C(=O)O)cc1 (configuration not stated) | 1.59% (inactive) |
| CN(CC(=O)Nc1ccc(S(=O)(=O)N2CCCC2)cc1)Cc1ccc(Cl)c(Cl)c1 | 55.8% (active) |
| CC1CCN(c2ccc(-c3ccc(NC(=O)c4ccco4)cc3)nn2)CC1 | 6.55% (inactive) |
| O=C(CCC1CCCN(C(=O)c2ccc(F)c(F)c2)C1)N1CCN(c2ccccn2)CC1 (configuration not stated) | 9.19% (inactive) |
| Cc1nnc(SCC(=O)N2c3ccccc3C(C)(c3ccc(Cl)cc3)CC2(C)C)s1 (configuration not stated) | 37.3% (inactive) |
| Cc1ccc(NC(=O)c2cnc(SCC(=O)NCC3CCCO3)n(C)c2=O)cc1 (configuration not stated) | -7.14% (inactive) |
| O=C(N1CCCC1)C12CC3CC(C1)CC(C(=O)N1CCCC1)(C3)C2 | -14.8% (inactive) |
| COC(=O)c1ccc(SCc2ccccc2)nc1 | -10.6% (inactive) |
| Cc1cccc(C)c1OCC(O)CN1CCCCC1 (configuration not stated) | -1.54% (inactive) |
| COc1cc(CNCc2ccc3c(c2)OCO3)c([N+](=O)[O-])cc1OC | 9.09% (inactive) |
| COc1cccc(N(CC(=O)NC2CCCCCC2)S(=O)(=O)c2ccccc2)c1 | 21.4% (inactive) |
| Cc1ccc(-n2nc3ccc(NC(=O)/C=C/c4ccco4)cc3n2)cc1C | -97.4% (inactive) |
| COc1ccccc1N(CC(=O)N/N=C(\C)c1ccccc1O)S(=O)(=O)c1ccc(C)cc1 | 65.9% (active) |
| O=C(NC(=S)Nc1ccccc1C(=O)O)c1ccc(-c2ccc(Br)cc2)o1 | 61.6% (active) |
| COc1ccc(NC(=O)N2CCCC(C(=O)Nc3ccccc3OC)C2)cc1 (configuration not stated) | -10.9% (inactive) |
| Cc1ccccc1NCC(=O)N/N=C\c1ccc([N+](=O)[O-])s1 | 64.6% (active) |
| CCOC(=O)c1ccc(NC(=O)c2ccc(NC(=O)C3CCCO3)cc2)cc1 (configuration not stated) | 3.02% (inactive) |
